8 compounds from ChEMBL document CHEMBL1126564, “Synthesis and antimicrobial evaluation of a series of 7-[3-amino (or aminomethyl)-4-aryl (or cyclopropyl)-1-pyrrolidinyl]-4-quinolone- and -1,8-naphthyridone-3-carboxylic acids” (1993) can be followed below.

The structures appear in SMILES notation. ≈ marks a conversion by molar mass, not a printed value.

Assay type in all cases: functional
The subject of one test is Escherichia coli. Put plainly: Minimum inhibitory concentration against Escherichia coli Vogel. Conditions: Escherichia coli; read-out: MIC. Put shortly: (§1)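 Standard microdilution method against a panel of five Gram-negative and five Gram-positive bacterial strains. The MIC (µg/mL) was recorded for each strain.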
In a further test the test system is Enterobacter cloacae. The test can be described thus: Minimum inhibitory concentration against […] MA-2646. The note with it: Enterobacter cloacae; read-out: MIC. Put shortly:
as §1

A further test has as its system Pseudomonas aeruginosa. The test can be described thus: Minimum inhibitory concentration against Pseudomonas aeruginosa UI-18. The note with it: Pseudomonas aeruginosa; read-out: MIC. The procedure, abridged: as §1
Test [1] relates to Staphylococcus aureus. Put plainly: Minimum inhibitory concentration against Staphylococcus aureus UC-76. The note with it: Staphylococcus aureus; read-out: MIC. Put shortly: as §1
Test [2] has as its system Mus musculus. The test can be described thus: Median protective dose determined in acute lethal system infection caused by Streptococcus pyogenes C-203 in CD-1 mice (single dose sc). Conditions: read-out: PD50. Put shortly: (§2)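 Acute lethal systemic infection in female Charles River CD-1 mice; compound given once, orally (po) or subcutaneously (sc), at the time of challenge. Median protective dose (PD50, mg/kg) derived from survival.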

Another test relates to Providencia rettgeri. Put plainly: Minimum inhibitory concentration against Providencia rettgeri M-1771. Conditions: Providencia rettgeri; read-out: MIC. Put shortly:
as §1

Another test has as its system Enterococcus faecalis. The test can be described thus: Minimum inhibitory concentration against […] MGH-2. The note with it: Enterococcus faecalis; read-out: MIC. Put shortly: as §1
In another test the test system is Streptococcus pyogenes. Put plainly: Minimum inhibitory concentration against Streptococcus pyogenes C-203. The note with it: Streptococcus pyogenes; read-out: MIC. The procedure, abridged:
as §1

The species named for test [3] is Mus musculus. Put plainly: Median protective dose determined in acute lethal system infection caused by Streptococcus pyogenes C-203 in CD-1 mice (single dose perorally). Conditions: po, read-out: PD50. Put shortly:
as §2

A further test has as its system Streptococcus pneumoniae. The test can be described thus: Minimum inhibitory concentration against Streptococcus pneumoniae SV-1. The note with it: Streptococcus pneumoniae; read-out: MIC. Put shortly:
as §1

The test system of the next test is Klebsiella pneumoniae. The test can be described thus: Minimum inhibitory concentration against Klebsiella pneumoniae MGH-2. Conditions: Klebsiella pneumoniae; read-out: MIC. Put shortly:
as §1

In test [4] the test system is Staphylococcus aureus. The test can be described thus: Minimum inhibitory concentration against Staphylococcus aureus H-228. Conditions: Staphylococcus aureus; read-out: MIC. Put shortly:
as §1

For test [5], the species on record is Mus musculus. The test can be described thus: Median protective dose determined in acute lethal system infection caused by Escherichia coli vogel in CD-1 mice (single dose perorally). The note with it: po, read-out: PD50. The procedure, abridged: as §2
Test [6] has as its system Mus musculus. Put plainly: Median protective dose determined in acute lethal system infection caused by Escherichia coli vogel in CD-1 mice (single dose sc). Conditions: read-out: PD50. The procedure, abridged: as §2

As a reminder, the MIC is the lowest concentration that inhibits growth of the organism. Take `NCC1CN(c2c(F)cc3c(=O)c(C(=O)O)cn(C4CC4)c3c2F)CC1c1ccccc1` (trans isomer): the MIC in the test on Escherichia coli was 0.05 mg/L (≈ 0.114 µM); with Enterobacter cloacae, 0.05 mg/L (≈ 0.114 µM); in the test on Pseudomonas aeruginosa, 0.8 mg/L (≈ 1.82 µM); in the test on Staphylococcus aureus [1] it was 0.003 mg/L (≈ 0.00683 µM); in the test with Providencia rettgeri, 0.1 mg/L (≈ 0.228 µM); in the test on Enterococcus faecalis, 0.013 mg/L (≈ 0.0296 µM). Further, the MIC with Streptococcus pyogenes was determined as 0.013 mg/L (≈ 0.0296 µM); in the test with Streptococcus pneumoniae, 0.013 mg/L (≈ 0.0296 µM); in the test on Klebsiella pneumoniae, 0.05 mg/L (≈ 0.114 µM); with Staphylococcus aureus [4], 0.013 mg/L (≈ 0.0296 µM). Further, the figures for the ED50 in the test on Mus musculus [2] and in the test listed under Mus musculus [3] were 1.6 mg/kg and 10 mg/kg, respectively.
In the case of `NCC1CN(c2nc3c(cc2F)c(=O)c(C(=O)O)cn3C2CC2)CC1c1ccco1` (trans isomer), the MIC in the test with Escherichia coli is 0.1 mg/L (≈ 0.242 µM); with Enterobacter cloacae, 0.2 mg/L (≈ 0.485 µM); in the test on Pseudomonas aeruginosa, 0.4 mg/L (≈ 0.97 µM); with Staphylococcus aureus [1] it was 0.013 mg/L (≈ 0.0315 µM); with Providencia rettgeri, 0.2 mg/L (≈ 0.485 µM); with Enterococcus faecalis, 0.05 mg/L (≈ 0.121 µM). Moreover, the MIC in the test with Streptococcus pyogenes stood at 0.05 mg/L (≈ 0.121 µM); in the test on Streptococcus pneumoniae it was 0.025 mg/L (≈ 0.0606 µM); in the test on Klebsiella pneumoniae it was 0.1 mg/L (≈ 0.242 µM); in the test with Staphylococcus aureus [4], 0.05 mg/L (≈ 0.121 µM). The ED50 with Mus musculus [2] was 4.2 mg/kg; in the test listed under Mus musculus [3], 36 mg/kg.
Consider `NC1CN(c2nc3c(cc2F)c(=O)c(C(=O)O)cn3C2CC2)CC1c1ccc(F)cc1` (trans isomer), for which the MIC in the test with Escherichia coli is 0.1 mg/L (≈ 0.235 µM); with Enterobacter cloacae, 0.1 mg/L (≈ 0.235 µM); with Pseudomonas aeruginosa, 1.6 mg/L (≈ 3.75 µM); in the test with Staphylococcus aureus [1], 0.025 mg/L (≈ 0.0586 µM); in the test on Providencia rettgeri, 0.4 mg/L (≈ 0.938 µM); with Enterococcus faecalis, 0.1 mg/L (≈ 0.235 µM). Besides, the MIC in the test on Streptococcus pyogenes was 0.2 mg/L (≈ 0.469 µM); in the test with Streptococcus pneumoniae it was 0.2 mg/L (≈ 0.469 µM); in the test on Klebsiella pneumoniae, 0.2 mg/L (≈ 0.469 µM); in the test with Staphylococcus aureus [4] it was 0.1 mg/L (≈ 0.235 µM). Moreover, the results for the ED50 in the test listed under Mus musculus [5] and in the test on Mus musculus [6] were 18 mg/kg and 9 mg/kg, respectively.
For `NC1CN(c2nc3c(cc2F)c(=O)c(C(=O)O)cn3C2CC2)CC1c1ccccc1` (configuration not stated), the MIC came to 0.1 mg/L (≈ 0.245 µM) in the test on Escherichia coli; 0.1 mg/L (≈ 0.245 µM) with Enterobacter cloacae; 1.6 mg/L (≈ 3.92 µM) in the test with Pseudomonas aeruginosa; 0.05 mg/L (≈ 0.122 µM) with Staphylococcus aureus [1]; 0.4 mg/L (≈ 0.979 µM) in the test with Providencia rettgeri; 0.2 mg/L (≈ 0.49 µM) in the test on Enterococcus faecalis. Also, the MIC is 0.2 mg/L (≈ 0.49 µM) in the test on Streptococcus pyogenes, 0.1 mg/L (≈ 0.245 µM) in the test on Streptococcus pneumoniae, 0.2 mg/L (≈ 0.49 µM) with Klebsiella pneumoniae and 0.1 mg/L (≈ 0.245 µM) in the test on Staphylococcus aureus [4]. For the same compound, the ED50 stood at 11 mg/kg in the test filed under Mus musculus [5] and 6.5 mg/kg with Mus musculus [6].
As to `NC1CN(c2c(F)cc3c(=O)c(C(=O)O)cn(C4CC4)c3c2F)CC1c1ccc(O)cc1` (trans isomer), the MIC with Escherichia coli was found to be 0.1 mg/L (≈ 0.227 µM); in the test with Enterobacter cloacae it was 0.1 mg/L (≈ 0.227 µM); in the test on Pseudomonas aeruginosa, 1.6 mg/L (≈ 3.62 µM); in the test on Staphylococcus aureus [1], 0.025 mg/L (≈ 0.0566 µM); in the test with Providencia rettgeri, 0.2 mg/L (≈ 0.453 µM); with Enterococcus faecalis, 0.1 mg/L (≈ 0.227 µM). The MIC in the test with Streptococcus pyogenes, in the test on Streptococcus pneumoniae, in the test with Klebsiella pneumoniae and in the test with Staphylococcus aureus [4] was 0.1 mg/L (≈ 0.227 µM) throughout. For the same compound, the ED50 in the test listed under Mus musculus [5] came out at 100 mg/kg; with Mus musculus [6], 50 mg/kg.
Consider `NCC1CN(c2nc3c(cc2F)c(=O)c(C(=O)O)cn3C2CC2)CC1c1ccccc1` (trans isomer), for which the MIC was 0.05 mg/L (≈ 0.118 µM) in the test on Escherichia coli; 0.05 mg/L (≈ 0.118 µM) in the test on Enterobacter cloacae; 0.8 mg/L (≈ 1.89 µM) with Pseudomonas aeruginosa; 0.006 mg/L (≈ 0.0142 µM) in the test on Staphylococcus aureus [1]; 0.1 mg/L (≈ 0.237 µM) with Providencia rettgeri; 0.025 mg/L (≈ 0.0592 µM) in the test on Enterococcus faecalis. Moreover, the minimal inhibitory concentration (MIC) with Streptococcus pyogenes was determined as 0.025 mg/L (≈ 0.0592 µM); in the test on Streptococcus pneumoniae, 0.013 mg/L (≈ 0.0308 µM); with Klebsiella pneumoniae, 0.05 mg/L (≈ 0.118 µM); with Staphylococcus aureus [4] it was 0.025 mg/L (≈ 0.0592 µM). In addition, the ED50 with Mus musculus [2] was determined as 4.5 mg/kg; in the test listed under Mus musculus [3], 27 mg/kg.
For the compound `COc1ccc(C2CN(c3c(F)cc4c(=O)c(C(=O)O)cn(C5CC5)c4c3F)CC2N)cc1` (trans isomer), the MIC with Escherichia coli is 0.1 mg/L (≈ 0.22 µM); in the test on Enterobacter cloacae, 0.1 mg/L (≈ 0.22 µM); in the test with Pseudomonas aeruginosa, 1.6 mg/L (≈ 3.51 µM); in the test on Staphylococcus aureus [1], 0.013 mg/L (≈ 0.0285 µM); in the test on Providencia rettgeri, 0.4 mg/L (≈ 0.878 µM); in the test with Enterococcus faecalis, 0.1 mg/L (≈ 0.22 µM). The MIC is 0.05 mg/L (≈ 0.11 µM) in the test with Streptococcus pyogenes, 0.05 mg/L (≈ 0.11 µM) with Streptococcus pneumoniae, 0.2 mg/L (≈ 0.439 µM) in the test with Klebsiella pneumoniae and 0.025 mg/L (≈ 0.0549 µM) in the test on Staphylococcus aureus [4].
Turning to `CCOC(=O)C1CC1C1CN(c2cc3c(cc2F)c(=O)c(C(=O)O)cn3C2CC2)CC1N` (trans isomer), the MIC was determined as 0.2 mg/L (≈ 0.451 µM) in the test with Escherichia coli; 0.2 mg/L (≈ 0.451 µM) in the test on Enterobacter cloacae; 3.1 mg/L (≈ 6.99 µM) with Pseudomonas aeruginosa; 0.2 mg/L (≈ 0.451 µM) with Staphylococcus aureus [1]; 0.8 mg/L (≈ 1.8 µM) with Providencia rettgeri; 0.8 mg/L (≈ 1.8 µM) in the test on Enterococcus faecalis. Moreover, the MIC with Streptococcus pyogenes was found to be 0.8 mg/L (≈ 1.8 µM); in the test on Streptococcus pneumoniae, 0.8 mg/L (≈ 1.8 µM); with Klebsiella pneumoniae, 0.4 mg/L (≈ 0.902 µM); in the test with Staphylococcus aureus [4], 1.6 mg/L (≈ 3.61 µM).
